Measured values: article PMC3563353 (Bioconjugate chemistry, 2012)
“Also recorded” adds a separate entry of the source.

Assays:
[1] = system: MC5R; conditions: cell lines engineered to overexpress MC5R; cited from earlier work
[2] = system: MC4R; conditions: cell lines engineered to overexpress MC4R; cited from earlier work
[3] = system: B16F10 cells; experiment: In vitro MC1R probe uptake study by fluorescence microscopy, B16F10 cells; assay type: cell-based, mouse
In short: (§1)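 Cy5-conjugated MC1R ligand probe at 15 nM in medium, on live cells (1 × 10^4/well) grown 16 h on glass coverslips. Cells: A375/MC1R (stable hMC1R transfectant, 300 μg/ml G418) or melanotic B16F10-Luc; DMEM, 10% FBS, 37°C, 5% CO2. Imaged by fluorescence microscopy from 40 s to 15 min. For blocking, 10 min pre-incubation with 2 μM NDP-α-MSH.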

[4] = system: A375/MC1R cells; experiment: In vitro MC1R probe uptake study by fluorescence microscopy, A375/MC1R cells; assay type: cell-based, human; conditions: 10 minute pre-incubation with 2 μM NDP-α-MSH before probe
In short: as §1

[5] = system: A375/MC1R and A375 xenograft tumors; experiment: In vivo fluorescence imaging of bilateral A375 / A375/MC1R xenograft tumors; design: species or system nu/nu mice; conditions: p<0.05
[6] = system: B16F10 xenograft tumors; assay type: in vivo, nu/nu mice; conditions: 3 nmol/kg i.v., melanotic B16F10 xenograft

Compound: 4-phenylbutyryl-His-DPhe-Arg-Trp-Gly-Lys
- affinity for MC5R (in words) [1]: high nanomolar
- affinity for MC4R (in words) [2]: high nanomolar

Compound: CCN1C(=CC=CC=CC2=[N+](CCCCCC(=O)NCCN3C(=O)CC(SCCC(=O)NCCCC[C@H](NC(=O)CNC(=O)[C@H](Cc4c[nH]c5ccccc45)NC(=O)[C@H](CCCNC(=N)N)NC(=O)[C@@H](Cc4ccccc4)NC(=O)[C@H](Cc4c[nH]cn4)NC(=O)CCCc4ccccc4)C(N)=O)C3=O)c3ccc(S(=O)(=O)O)cc3C2(C)C)C(C)(C)c2cc(S(=O)(=O)[O-])ccc21 (stereo partly shown) [MC1RL-Cy5]
- probe uptake by B16F10 cells after blocking with NDP-α-MSH ([3]; B16F10 cells pre-incubated with unlabeled NDP-α-MSH before probe): blocking of probe-uptake was also observed; also recorded: completely blocked
- probe uptake by B16F10 cells ([3]; melanotic B16F10 cells with endogenous MC1R, 15 nM probe, 5 min time-point): Probe uptake was also observed; also recorded: internalization of probe into the cells
- binding and uptake of probe after blocking with NDP-α-MSH [4]: No binding or uptake; also recorded: completely blocked

Compound: CC1(C)C(=CC=C2CCCC(C=CC3=[N+](CCCCS(=O)(=O)O)c4ccc(S(=O)(=O)[O-])cc4C3(C)C)=C2Oc2ccc(S(=O)(=O)O)cc2)N(CCCCCC(=O)NCCN2C(=O)CC(SCCC(=O)NCCCC[C@H](NC(=O)CNC(=O)[C@H](Cc3c[nH]c4ccccc34)NC(=O)[C@H](CCCNC(=N)N)NC(=O)[C@@H](Cc3ccccc3)NC(=O)[C@H](Cc3c[nH]cn3)NC(=O)CCCc3ccccc3)C(N)=O)C2=O)c2ccc(S(=O)(=O)O)cc21 (stereo partly drawn) [MC1RL-800, 4-phenylbutyryl-His-DPhe-Arg-Trp-Gly-Lys(Mpr-IRDye800CW)-NH2]
- tumor uptake with co-injection of excess NDP-α-MSH peptide (in words) [5]: significantly blocked
- fluorescence detection in B16F10 tumors with the Optix MX3 imaging system [6]: not detectable
